# HSP90 refold inh = HSP90 refolding inhibition in rabbit reticulocyte lysate; luciferase refolding luminescence, 3 h; inhibition, % at 5.6 µM; 290,000 tested, 0.91% active;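 active = inhibition above the screen-wide mean plus 3 SD, computed separately per campaign, cut at about 16% in these data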;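 also: 0% = DMSO wells and 100% = 60 µM geldanamycin wells; inhibitors lower the luminescence because luciferase stays unfolded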
# SENP8 block-1 = SENP8 (human) protease inhibition; Q96LD8; recombinant SENP8, Nedd8 substrate fluorescence; inhibition, % at 20 µM; 360,000 tested, 0.64% active; AID 602440; in the data active = inhibition mostly above about 40%, no sharp cut-off; inactive = mostly below about 27%
# Target sequence (Q96LD8 whole entry, looked up): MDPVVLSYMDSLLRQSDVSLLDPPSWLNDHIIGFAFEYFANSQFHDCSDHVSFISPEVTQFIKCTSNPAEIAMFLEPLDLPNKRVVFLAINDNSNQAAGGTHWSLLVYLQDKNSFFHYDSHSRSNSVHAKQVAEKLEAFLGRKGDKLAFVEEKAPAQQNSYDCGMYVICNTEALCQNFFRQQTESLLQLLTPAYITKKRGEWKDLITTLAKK
# SENP6 inh = SENP6 protease inhibition; Recombinant SENP6 catalytic domain, aminoluciferin luminescence; inhibition, % at 10 µM; 330,000 tested, 1.8% active; AID 2599;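 active = inhibition above about 50% at the single tested dose, limit read from the data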;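 also: plate controls were DMSO wells with enzyme for no effect and DMSO wells lacking enzyme for full effect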
# SENP8 block-2 = inhibitors of human SENP8 protease | AID 2540 | purified SENP8, Z-RLRGG-aminoluciferin cleavage, luminescence | inhibition, % at 10 µM | Q96LD8 | 330,000 tested, 1.2% active; in the data active = inhibition above about 50%
# SENP7 inh = inhibitors of human SENP7 protease; Q9BQF6; AID 434973; 330,000 tested, 1.5% active; recombinant SENP7, Z-RLRGG-aminoluciferin luminescence, 40 min; inhibition, % at 5 µM;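 active = inhibition above about 50% at the single test dose, limit read from the data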;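 also: plate controls were DMSO with enzyme for no effect and no enzyme buffer wells for full effect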
# SENP1 FRET inh = SENP1 (human) catalytic domain inhibition; Q9P0U3; recombinant SENP1 catalytic domain, CyPet-SUMO1-YPet FRET cleavage; inhibition, % at 10 µM; 360,000 tested, 0.21% active;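 active = inhibition at least 30% at 10 µM, raw YFP signal under a set limit, fluorescence ratio 0.5 to 1.5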;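 also: 0% = enzyme with DMSO and 100% = no enzyme wells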
# Target sequence (Q9P0U3 419-644 limits assumed): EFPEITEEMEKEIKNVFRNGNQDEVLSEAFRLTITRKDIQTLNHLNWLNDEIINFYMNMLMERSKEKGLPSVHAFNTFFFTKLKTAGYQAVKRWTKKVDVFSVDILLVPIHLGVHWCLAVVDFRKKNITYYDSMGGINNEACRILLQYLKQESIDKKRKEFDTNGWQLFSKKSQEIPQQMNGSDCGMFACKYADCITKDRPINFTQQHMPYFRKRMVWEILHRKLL
#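 Compound: 10 µM single point, 0.5% DMSO; Test system: hSENP1 catalytic domain, recombinant; Timing: 50 min reaction at room temperature; Technique: FRET, CFP and YFP emission; Control set: no-enzyme wells low, DMSO-plus-enzyme wells high control.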
# Numbers without * were called inactive; i = inactive; nt = no result given. Compounds with a hit are over-represented: about 2.9% of the library has one in this group of screens.
SMILES,HSP90 refold inh,SENP8 block-1,SENP6 inh,SENP8 block-2,SENP7 inh,SENP1 FRET inh
Cn1c(=O)c2[nH]c(-c3ccccc3)nc2n(C)c1=O,-2,nt,nt,nt,nt,nt
COC1=C(Br)C(=O)c2nc(C)ccc2C1=O,nt,86*,nt,nt,nt,7
Nc1ccccc1Nc1ccccc1,-7,-13,12,3,3,49*
COc1ccc(C(=O)Nc2nc3cc(OC)c(OC)cc3c(=O)[nH]2)cc1,-5,-33,-5,3,5,1
COc1ccc2cc3cc(C(=O)N4CCN(C5CCCCC5)CC4)oc3nc2c1,3,-442,4,-2,3,-3
Oc1ccc(/C=N/Nc2ccc(Cl)nn2)c(O)c1O,2,49*,20,5,4,5
O=C(c1ccc2nc(N3CCOCC3)sc2c1)N1CCCC1,-3,13,-18,-8,10,2
COCCn1c(N)c(C(=O)NCC2CCCO2)c2nc3ccccc3nc21 (stereo not given),5,i,84*,86*,63*,-17
Oc1cccc(/C=N/N(Cc2ccccc2)c2ccccc2)c1,-6,13,-33,6,18,-1
CCSc1nc2ccccc2[nH]1,-8,12,-3,9,7,0
CCOc1cc(/C=C2\SC(=S)N(NC(=O)c3cccnc3)C2=O)ccc1O,2,17,-12,8,-2,50*
O=C(Nc1ncccn1)c1ccc(Cl)c([N+](=O)[O-])c1,-1,5,6,-6,1,0
Cc1ccccc1-c1cc2nc(Oc3cccc4ccccc34)n(C)c(=O)c2s1,nt,17,nt,nt,nt,3
COc1ccc(-c2cc(C(=O)Nc3ccc(S(=O)(=O)Nc4onc(C)c4C)cc3)c3ccccc3n2)cc1,-1,-427,-12,7,7,-2
Fc1ccc2c(c1)C(c1ccc(N3CCOCC3)cc1)=NNC(c1cccs1)=N2,2,-141,-5,-2,3,42*
Cc1nc(C(F)(F)F)c(C(=O)N/N=C(\N)c2ccccn2)s1,-1,9,10,0,-1,1
CC(=O)Nc1cc(NC(C)=O)ncn1,3,15,23,6,3,3
O=c1nc(Nc2cccc(Cl)c2)oc2cc(Cl)oc(=O)c12,1,-17,95*,95*,-6,-140
CCc1ccc(-c2csc(NC(=O)COC(=O)CCc3nc4ccccc4s3)n2)cc1,-4,nt,-17,-2,2,nt
COc1cccc(NC(=O)COc2ccc(N3CC(C(=O)NCC(C)C)CC3=O)cc2)c1 (stereo not given),0,19,-12,-6,-4,2
Cc1cc(C(=O)NNC(=S)NC2CCCCC2)cs1,3,14,-9,-3,9,2
Cc1cc(O)c(C=O)c2c1C(=O)Oc1c(CO)c(O)c3c(c1O2)C(O)OC3=O (stereo not given),1,25,-156,5,-5,30*
CCOc1cc(/C=C2\N=C(SCC)SC2=O)cc([N+](=O)[O-])c1OC(C)=O,-2,36,26,27,3,5
O=C(c1ccccc1)N1CCC(CC2CC(c3cccc(Br)c3)=NO2)(C(=O)NCC2CCCCC2)CC1 (stereo not given),1,50*,-19,-11,-10,1
COCCn1c(C)cc(C(=O)CSc2nnc3ccccn23)c1C,50*,13,47,33,39,2
SMILES,HSP90 refold inh,SENP8 block-1,SENP6 inh,SENP8 block-2,SENP7 inh,SENP1 FRET inh
O=C1NCCCC2c3cc(O)c4ccccc4c3OC12N1CCCCC1 (stereo not given),1,nt,71*,63*,36,nt
CCN(CC)Cc1cc(O)c(CN(CC)CC)cc1O,0,24,nt,nt,nt,46*
Nc1c(C(=O)NCc2ccco2)c2nc3ccccc3nc2n1CCc1ccc(F)cc1,1,-259,67*,58*,44,-22
N#Cc1c(N(CCO)CCO)nc(N)c2c(N)nc3c(c12)CC(=O)N3Cc1cccs1,0,-284,30,11,32,-38
COc1cccc(C(=O)Nc2ccccc2F)c1,-3,11,19,4,20,2
O=C(Nc1nc2ccc(S(=O)(=O)N3CCCC3)cc2s1)c1ccccn1,2,-63,-5,-9,5,-4
CCOC(=O)C1CCN(C(=O)c2ccc(C)o2)CC1,nt,11,0,5,0,5
Cc1cc(-c2ccc(N=Nc3c(S(=O)(=O)O)cc4cc(S(=O)(=O)O)cc(N)c4c3O)c(C)c2)ccc1N=Nc1c(S(=O)(=O)O)cc2cc(S(=O)(=O)O)cc(N)c2c1O,nt,nt,26,72*,41,nt
O/N=C/c1ccc(OCc2ccccc2F)c(Cl)c1,-3,11,92*,80*,75*,1
CCOC(=O)Cc1nnc(-c2ccccc2)o1,1,-5,-3,6,-6,-3
COc1ccc(C)cc1Nc1n[n+](-c2ccccc2)c(-c2ccc(N(C)C)cc2)s1,-6,-152,-24,-17,17,41*
CC(C)C(=O)NC(c1cccs1)c1cc([N+](=O)[O-])c2cccnc2c1O (stereo not given),6,44*,20,5,18,1
CCn1cc(S(=O)(=O)CC(=O)N2CCc3ccccc32)c2ccccc21,nt,3,0,13,-8,1
N=C1C(c2nc3ccccc3c(=O)[nH]2)=C(O)CN1c1ccccc1,4,nt,nt,nt,nt,nt
CCOP(=O)(C1=C(O)C(=O)C(C(C)(C)C)=CC1=O)c1ccccc1 (stereo not given),2,87*,nt,nt,nt,-5
O=C(c1cc(-c2ccc(F)cc2)on1)N1CCCCCC1,17*,12,25,-1,-10,2
Cc1[nH]n(-c2ccccc2)c(=O)c1N=Nc1cccc(S(=O)(=O)N2CCOCC2)c1,2,13,14,-10,-22,3
N#Cc1cc(N)ccc1Sc1ccc(Cl)cc1,-4,-453,-1,-4,-6,-2
COc1cccc(/C=N/Nc2ncnc(Cl)c2N)c1O,2,-51,16,7,15,-8
